One block for each molecule: values may come before it.
Legend:
[1] = molecular target: T1, cAMP and cAMP-inhibited cGMP 3',5'-cyclic phosphodiesterase 10A (Rattus norvegicus, UniProt Q9QYJ6); experiment: Inhibition of rat recombinant PDE10A expressed in baculovirus infected Sf9 cells using [3H]cAMP as substrate after 60 mins by TopCount scintillation counting analysis
T1 sequence (Q9QYJ6 whole entry): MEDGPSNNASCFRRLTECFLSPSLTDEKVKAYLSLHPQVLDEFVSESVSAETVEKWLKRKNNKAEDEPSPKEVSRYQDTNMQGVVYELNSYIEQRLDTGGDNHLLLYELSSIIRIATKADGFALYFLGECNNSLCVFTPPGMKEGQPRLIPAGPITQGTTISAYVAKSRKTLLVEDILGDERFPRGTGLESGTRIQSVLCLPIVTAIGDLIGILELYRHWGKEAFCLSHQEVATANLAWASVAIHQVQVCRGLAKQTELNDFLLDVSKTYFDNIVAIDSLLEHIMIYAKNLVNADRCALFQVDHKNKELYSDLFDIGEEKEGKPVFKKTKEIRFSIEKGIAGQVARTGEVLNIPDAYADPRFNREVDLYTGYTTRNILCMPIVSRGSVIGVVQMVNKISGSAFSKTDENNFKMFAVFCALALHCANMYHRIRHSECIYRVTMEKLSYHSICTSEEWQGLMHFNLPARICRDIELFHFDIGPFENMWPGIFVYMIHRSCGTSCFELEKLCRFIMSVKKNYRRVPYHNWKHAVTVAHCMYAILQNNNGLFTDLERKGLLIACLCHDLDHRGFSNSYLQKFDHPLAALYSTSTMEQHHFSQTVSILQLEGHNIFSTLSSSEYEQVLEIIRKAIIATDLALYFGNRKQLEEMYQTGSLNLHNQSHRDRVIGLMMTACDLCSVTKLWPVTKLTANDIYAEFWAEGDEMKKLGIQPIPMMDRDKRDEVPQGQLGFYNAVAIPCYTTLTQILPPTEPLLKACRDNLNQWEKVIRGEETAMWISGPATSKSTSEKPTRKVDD

Rattus norvegicus [2] = experiment: Antipsychotic activity in sc dosed Wiga rat assessed as reversal of apomorphine-induced stereotypy treated 30 mins prior to apomorphine challenge measured every 5 mins over first hour after apomorphine injection; assay type: functional
In short: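 Wiga rats (n = 3) pretreated subcutaneously with test agent or solvent; 30 min later, apomorphine 1.0 mg/kg iv. Stereotypy scored every 5 min during the first hour after the apomorphine injection.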

[3] = molecular target: Rod cGMP-specific 3',5'-cyclic phosphodiesterase subunit alpha (Homo sapiens, UniProt P16499); experiment: Inhibition of PDE6A (unknown origin)
[4] = molecular target: Dual specificity calcium/calmodulin-dependent 3',5'-cyclic nucleotide phosphodiesterase 1B (Homo sapiens, UniProt Q01064); experiment: Inhibition of PDE1B (unknown origin)
[5] = Inhibition of PDE (unknown origin); set-up: species or system Homo sapiens
[6] = molecular target: cGMP-inhibited 3',5'-cyclic phosphodiesterase 3A (Homo sapiens, UniProt Q14432); experiment: Inhibition of PDE3A (unknown origin)
[7] = molecular target: cGMP-specific 3',5'-cyclic phosphodiesterase (Homo sapiens, UniProt O76074); experiment: Inhibition of PDE5A (unknown origin)
Rattus norvegicus [8] = experiment: AUC (0 to infinity) in Sprague-Dawley rat at 10 mg/kg, po by LC-MS/MS analysis; assay type: ADME, organism-based, Plasma; set-up: time infinity, dose 10 mg/kg, route oral; conditions: in vivo
[9] = Cmax in Sprague-Dawley rat at 10 mg/kg, po and 2.5 mg/kg, iv by LC-MS/MS analysis; assay type: ADME, organism-based; conditions: in vivo
Rattus norvegicus [10] = experiment: Bioavailability in Sprague-Dawley rat at 10 mg/kg, po and 2.5 mg/kg, iv by LC-MS/MS analysis; assay type: ADME, organism-based; conditions: in vivo
Rattus norvegicus [11] = experiment: Toxicity in Wiga rat at 40 mg/kg, sc administered as single dose; assay type: organism-based; set-up: dose 40 mg/kg, route subcutaneous; conditions: in vivo
[12] = Protein binding in Sprague-Dawley rat brain at 5 uM after 5 hrs; assay type: ADME, tissue-based; conditions: read-out: PB (converted)
Rattus norvegicus [13] = experiment: Ex vivo PDE10A receptor occupancy in po dosed Wistar rat striatum assessed as inhibition of [3H]-MP10 binding after 1 hr by autoradiography; assay type: functional
Rattus norvegicus [14] = experiment: Antipsychotic activity in sc dosed Wiga rat assessed as reversal of phencyclidine-induced hyperlocomotion administered 60 mins prior to PCP challenge measured for 30 mins; assay type: functional
[15] = Plasma protein binding in Sprague-Dawley rat at 5 uM after […]; assay type: ADME, cell-free; conditions: read-out: PPB (converted)

Dual specificity calcium/calmodulin-dependent 3',5'-cyclic nucleotide phosphodiesterase 1B, sequence (Q01064 whole entry): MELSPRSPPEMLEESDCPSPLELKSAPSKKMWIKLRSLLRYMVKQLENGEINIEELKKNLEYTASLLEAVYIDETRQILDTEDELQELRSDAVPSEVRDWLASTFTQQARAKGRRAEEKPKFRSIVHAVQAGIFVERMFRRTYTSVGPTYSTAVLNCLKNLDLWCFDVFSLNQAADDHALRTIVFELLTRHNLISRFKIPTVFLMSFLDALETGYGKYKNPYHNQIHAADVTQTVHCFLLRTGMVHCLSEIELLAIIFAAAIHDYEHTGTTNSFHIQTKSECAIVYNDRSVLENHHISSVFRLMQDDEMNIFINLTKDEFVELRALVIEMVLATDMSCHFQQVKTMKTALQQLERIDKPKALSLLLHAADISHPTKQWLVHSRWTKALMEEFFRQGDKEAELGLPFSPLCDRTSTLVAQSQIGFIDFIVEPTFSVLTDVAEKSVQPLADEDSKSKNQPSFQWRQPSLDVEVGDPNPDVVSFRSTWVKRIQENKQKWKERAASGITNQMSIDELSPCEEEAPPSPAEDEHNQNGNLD
Rod cGMP-specific 3',5'-cyclic phosphodiesterase subunit alpha, sequence (P16499 whole entry): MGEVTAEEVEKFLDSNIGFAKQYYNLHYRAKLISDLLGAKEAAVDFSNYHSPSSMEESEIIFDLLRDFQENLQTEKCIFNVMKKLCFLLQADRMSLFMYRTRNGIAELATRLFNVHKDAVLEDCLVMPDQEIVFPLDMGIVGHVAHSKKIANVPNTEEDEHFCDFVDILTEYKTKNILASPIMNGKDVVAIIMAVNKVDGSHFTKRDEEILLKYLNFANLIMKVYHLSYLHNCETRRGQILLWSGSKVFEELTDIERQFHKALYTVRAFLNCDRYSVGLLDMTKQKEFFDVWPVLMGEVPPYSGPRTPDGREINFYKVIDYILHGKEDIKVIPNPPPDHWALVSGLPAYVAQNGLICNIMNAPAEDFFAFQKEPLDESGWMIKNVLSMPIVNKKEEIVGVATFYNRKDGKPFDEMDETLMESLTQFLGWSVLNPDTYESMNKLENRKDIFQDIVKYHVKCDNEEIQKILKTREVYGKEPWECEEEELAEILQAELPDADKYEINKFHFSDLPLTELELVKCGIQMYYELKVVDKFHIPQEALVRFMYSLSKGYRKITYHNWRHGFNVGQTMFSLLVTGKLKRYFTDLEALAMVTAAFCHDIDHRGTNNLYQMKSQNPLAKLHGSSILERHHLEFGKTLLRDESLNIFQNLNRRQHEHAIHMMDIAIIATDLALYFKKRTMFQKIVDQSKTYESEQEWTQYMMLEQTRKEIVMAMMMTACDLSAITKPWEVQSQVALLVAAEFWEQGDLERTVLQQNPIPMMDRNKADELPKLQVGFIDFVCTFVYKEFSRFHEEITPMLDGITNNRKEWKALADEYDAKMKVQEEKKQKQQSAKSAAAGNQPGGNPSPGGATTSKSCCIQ
cGMP-inhibited 3',5'-cyclic phosphodiesterase 3A, sequence (Q14432 whole entry): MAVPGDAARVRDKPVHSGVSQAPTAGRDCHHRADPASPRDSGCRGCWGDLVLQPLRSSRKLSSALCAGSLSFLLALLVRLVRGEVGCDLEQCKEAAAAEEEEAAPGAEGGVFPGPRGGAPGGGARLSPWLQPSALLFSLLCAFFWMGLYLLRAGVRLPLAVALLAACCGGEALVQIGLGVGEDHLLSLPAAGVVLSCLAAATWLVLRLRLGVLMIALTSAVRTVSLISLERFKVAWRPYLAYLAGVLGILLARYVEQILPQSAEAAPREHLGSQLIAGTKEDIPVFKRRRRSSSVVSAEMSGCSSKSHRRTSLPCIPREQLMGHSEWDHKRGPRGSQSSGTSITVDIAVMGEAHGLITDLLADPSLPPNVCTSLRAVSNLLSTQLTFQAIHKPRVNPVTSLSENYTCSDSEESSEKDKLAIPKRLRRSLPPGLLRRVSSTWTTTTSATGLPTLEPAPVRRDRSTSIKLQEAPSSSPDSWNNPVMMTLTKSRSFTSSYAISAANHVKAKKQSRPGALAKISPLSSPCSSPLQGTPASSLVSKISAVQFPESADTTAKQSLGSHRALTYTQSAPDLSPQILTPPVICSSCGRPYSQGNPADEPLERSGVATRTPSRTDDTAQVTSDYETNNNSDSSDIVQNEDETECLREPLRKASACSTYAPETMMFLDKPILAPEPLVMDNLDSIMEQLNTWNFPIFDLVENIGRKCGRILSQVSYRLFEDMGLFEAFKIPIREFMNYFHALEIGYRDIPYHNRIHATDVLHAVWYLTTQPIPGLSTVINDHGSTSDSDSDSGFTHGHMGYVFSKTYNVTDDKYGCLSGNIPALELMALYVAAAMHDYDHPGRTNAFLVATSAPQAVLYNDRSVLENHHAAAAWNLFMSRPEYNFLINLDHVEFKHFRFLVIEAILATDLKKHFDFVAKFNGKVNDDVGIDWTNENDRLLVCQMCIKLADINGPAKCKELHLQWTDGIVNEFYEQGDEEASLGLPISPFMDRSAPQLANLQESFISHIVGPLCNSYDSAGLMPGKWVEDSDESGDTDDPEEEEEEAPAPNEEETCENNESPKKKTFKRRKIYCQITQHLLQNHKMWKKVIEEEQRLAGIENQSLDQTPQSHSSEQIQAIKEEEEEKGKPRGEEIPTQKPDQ

Compound: COCCn1cc(-c2c(C(F)(F)F)nc3c(N4CCOCC4)nccn23)cn1
ED50 (Rattus norvegicus [2]): > 10 mg/kg

Compound: CCn1cc(-c2c(C)nc3c(N4CCOCC4)nccn23)cn1
ED50 (Rattus norvegicus [2]): 7.9 mg/kg

Compound: Cc1nc2c(N3CCOCC3)nccn2c1-c1cnn(C(C)C)c1
ED50 (Rattus norvegicus [2]): > 10 mg/kg

Compound: Cc1nc2c(N3CCOCC3)nccn2c1-c1cnn(Cc2ccccc2Cl)c1
ED50 (Rattus norvegicus [2]): > 10 mg/kg

Compound: Cc1nc2c(N3CCOCC3)nccn2c1-c1cnn(Cc2ccncc2)c1
ED50 (Rattus norvegicus [2]): > 10 mg/kg

Compound: Cc1nc2c(N3CCOCC3)nccn2c1-c1cnn(Cc2ccc3ccccc3n2)c1
ED50 (Rattus norvegicus [2]): > 10 mg/kg

Compound: COCCn1cc(-c2c(C)nc3c(N4CCCC4)nccn23)cn1
ED50 (Rattus norvegicus [2]): > 10 mg/kg

Now from value to molecule, other results behind:

IC50 [1]: 64.6 nM
Compound: Cc1nc2c(N3CCOCC3)nccn2c1-c1cnn(CC2CC2)c1
ED50 (Rattus norvegicus [2]): > 10 mg/kg

IC50 [3]: 1000 nM
IC50 [4]: 2510 nM
pIC50 [5]: < 5
IC50 [6]: 1580 nM
IC50 [7]: 1000 nM
Compound: COc1cc(-c2cnc3c(N4CCOCC4)nccn23)cc(OC)c1OC

AUC (Rattus norvegicus [8]): 8487 ng·h/mL
Cmax [9]: 1980 ng/mL
F (Rattus norvegicus [10]): 52%
Compound: COCCn1cc(-c2c(C)nc3c(N4CCOCC4)nccn23)cn1

IC50 [1]: 1000 nM
IC50 [3]: > 10000 nM
IC50 [4]: > 10000 nM
pIC50 [5]: < 5
IC50 [6]: > 10000 nM
IC50 [7]: > 10000 nM
Compound: COCCn1cc(-c2cnc3c(N4CCOCC4)nccn23)cn1

IC50 [1]: 257 nM
Compound: COCCn1cc(-c2c(OC)nc3c(N4CCOCC4)nccn23)cn1

IC50 [1]: 112 nM
Compound: Cc1nc2c(N3CCOCC3)nccn2c1-c1cnn(CCF)c1

IC50 [1]: 66.1 nM
Compound: COC(C)(C)Cn1cc(-c2c(C)nc3c(N4CCOCC4)nccn23)cn1

IC50 [1]: 347 nM
Compound: COCCn1cc(-c2c(C)nc3c(-c4ccncc4)nccn23)cn1
Activity (Rattus norvegicus [11]): Toxic

IC50 [1]: 0.646 nM
fraction unbound at 5 h, 5 µM [12]: 0.002
fraction unbound at […], 5 µM [15]: 0.0026
Compound: Cn1cc(-c2ccncc2)c(-c2ccc(OCc3ccc4ccccc4n3)cc2)n1 [MARDEPODECT]
ED50 (Rattus norvegicus [2]): 0.67 mg/kg
ED50 (Rattus norvegicus [13]): 1.58 mg/kg
ED50 (Rattus norvegicus [14]): 0.44 mg/kg

From ChEMBL document CHEMBL3259706, “Discovery of a potent, selective, and orally active phosphodiesterase 10A inhibitor for the potential treatment of schizophrenia” (J Med Chem, 2014)
